Assay results published in ChEMBL document CHEMBL3244286, “Inactivation of trypsin-like proteases by sulfonylation. Variation of positively charged group and inhibitor length” (J Med Chem, 1978).

Legend:
[1] = molecular target: T1, Plasma kallikrein (Homo sapiens, UniProt P03952); assay: Inhibition of 2 X 10^-7 M human plasma kallikrein using Z-Lys-nitrophenyl ester as substrate assessed as second-order rate inactivation constant incubated up to 1 hr at pH 7.4
Summary of the method: (§1)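 Enzyme and inhibitor incubated at room temperature in 0.1 M tris chloride, pH 7.4, with no more than 1% DMF from stocks. Aliquots were withdrawn and residual activity was assayed with Z-Lys-nitrophenyl ester. Protease concentration was set by methylumbelliferyl p-guanidinobenzoate titration. Decay was first order, k1 = 0.693/t1/2 (min), and the second-order constant is k1 divided by inhibitor concentration. Incubations with little loss of activity were stopped at 1 h.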

[2] = molecular target: T2, Plasminogen (Homo sapiens, UniProt P00747); assay: Inhibition of 4.8 X 10^-7 M human plasmin using Z-Lys-nitrophenyl ester as substrate assessed as second-order rate inactivation constant incubated up to 1 hr at pH 7.4; summary of the method: as §1
[3] = molecular target: Prothrombin (Bos taurus) (UniProt P00735); assay: Inhibition of 16 X 10^-7 M bovine thrombin using Z-Lys-nitrophenyl ester as substrate assessed as second-order rate inactivation constant incubated up to 1 hr at pH 7.4; summary of the method: as §1
[4] = species: Bos taurus; assay: Inhibition of 6.4 X 10^-7 M bovine trypsin using Z-Lys-nitrophenyl ester as substrate assessed as second-order rate inactivation constant incubated up to 1 hr at pH 7.4; summary of the method: as §1
[5] = molecular target: Prothrombin (Bos taurus) (UniProt P00735); assay: Inhibition of 16 X 10^-7 M bovine thrombin using Z-Lys-nitrophenyl ester as substrate assessed as half time required for enzyme inactivation at 5X10'-5 M at pH 7.4; summary of the method: as §1
[6] = molecular target: T1, Plasma kallikrein; assay: Inhibition of 2 X 10^-7 M human plasma kallikrein using Z-Lys-nitrophenyl ester as substrate assessed as half time required for enzyme inactivation at 5X10'-6 M at pH 7.4; settings: in the assay text read “5.4X10'-4 M” for “5X10'-6 M”; summary of the method: as §1
[7] = molecular target: Urokinase-type plasminogen activator (Homo sapiens) (UniProt P00749); assay: Inhibition of 51 X 10^-7 M human urokinase using Z-Lys-thiobenzyl ester as substrate assessed as second-order rate inactivation constant incubated up to 1 hr at pH 7.4
[8] = molecular target: Urokinase-type plasminogen activator (Homo sapiens) (UniProt P00749); assay: Inhibition of 2 X 10^-7 M human urokinase using Z-Lys-thiobenzyl ester as substrate assessed as second-order rate inactivation constant incubated up to 1 hr at pH 7.4; settings: in the assay text read “51 X 10^-7 M” for “2 X 10^-7 M”
Summary of the method: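 Purified urokinase incubated with inhibitor at room temperature in 0.1 M tris chloride, pH 7.4, with no more than 1% DMF. Residual activity in aliquots was read with Z-Lys-thiobenzyl ester. Enzyme was active-site titrated with methylumbelliferyl p-guanidinobenzoate. First-order k1 = 0.693/t1/2 (min), divided by inhibitor concentration to give the second-order rate. Incubations were not run past 1 h when loss was low.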

[9] = molecular target: T1, Plasma kallikrein; assay: Competitive inhibition of 2 X 10^-7 M human plasma kallikrein using Z-Lys-nitrophenyl ester as substrate incubated up to 1 hr at pH 6
Summary of the method: (§2)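 Ki for competitive inhibition measured at pH 6 with Z-Lys-nitrophenyl ester as substrate. Enzyme concentrations were set by active-site titration with methylumbelliferyl p-guanidinobenzoate. Compounds were added from DMF stocks, with no more than 1% DMF in the reaction.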

[10] = molecular target: T2, Plasminogen; assay: Competitive inhibition of 4.8 X 10^-7 M human plasmin using Z-Lys-nitrophenyl ester as substrate incubated up to 1 hr at pH 6; summary of the method: as §2
[11] = molecular target: Prothrombin (Bos taurus, UniProt P00735); assay: Competitive inhibition of 16 X 10^-7 M bovine thrombin using Z-Lys-nitrophenyl ester as substrate incubated up to 1 hr at pH 6
Summary of the method: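 Ki for competitive inhibition was determined at pH 6 against Z-Lys-nitrophenyl ester hydrolysis, following previously published procedures. Active enzyme concentration was set by titration with methylumbelliferyl p-guanidinobenzoate. Inhibitors were added from DMF stock solutions, with DMF at no more than 1% of the reaction mixture.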

[12] = Competitive inhibition of 6.4 X 10^-7 M bovine trypsin using Z-Lys-nitrophenyl ester as substrate incubated up to 1 hr at pH 6; design: species or system Bos taurus; summary of the method: as §2

T2 sequence (P00747 97-580 limits assumed): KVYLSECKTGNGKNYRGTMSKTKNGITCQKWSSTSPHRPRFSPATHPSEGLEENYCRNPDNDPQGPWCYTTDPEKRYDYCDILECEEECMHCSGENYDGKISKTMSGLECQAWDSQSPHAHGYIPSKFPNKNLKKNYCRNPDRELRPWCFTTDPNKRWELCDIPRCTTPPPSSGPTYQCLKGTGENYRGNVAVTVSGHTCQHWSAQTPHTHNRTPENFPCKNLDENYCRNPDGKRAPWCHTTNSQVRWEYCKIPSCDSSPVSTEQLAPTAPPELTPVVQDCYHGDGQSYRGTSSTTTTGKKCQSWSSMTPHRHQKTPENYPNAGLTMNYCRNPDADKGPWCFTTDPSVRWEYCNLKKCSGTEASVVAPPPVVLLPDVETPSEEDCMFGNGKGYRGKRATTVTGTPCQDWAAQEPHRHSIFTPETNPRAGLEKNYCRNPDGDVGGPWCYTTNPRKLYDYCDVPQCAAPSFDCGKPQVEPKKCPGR
T2 sequence (P00747 581-810 limits assumed): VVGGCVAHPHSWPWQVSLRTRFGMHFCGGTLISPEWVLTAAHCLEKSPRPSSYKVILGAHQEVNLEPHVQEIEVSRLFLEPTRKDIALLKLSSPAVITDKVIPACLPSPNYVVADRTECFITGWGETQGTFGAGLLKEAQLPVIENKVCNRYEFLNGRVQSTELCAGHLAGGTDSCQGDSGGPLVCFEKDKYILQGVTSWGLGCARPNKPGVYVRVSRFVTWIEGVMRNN
T1 sequence (P03952 20-390 limits assumed): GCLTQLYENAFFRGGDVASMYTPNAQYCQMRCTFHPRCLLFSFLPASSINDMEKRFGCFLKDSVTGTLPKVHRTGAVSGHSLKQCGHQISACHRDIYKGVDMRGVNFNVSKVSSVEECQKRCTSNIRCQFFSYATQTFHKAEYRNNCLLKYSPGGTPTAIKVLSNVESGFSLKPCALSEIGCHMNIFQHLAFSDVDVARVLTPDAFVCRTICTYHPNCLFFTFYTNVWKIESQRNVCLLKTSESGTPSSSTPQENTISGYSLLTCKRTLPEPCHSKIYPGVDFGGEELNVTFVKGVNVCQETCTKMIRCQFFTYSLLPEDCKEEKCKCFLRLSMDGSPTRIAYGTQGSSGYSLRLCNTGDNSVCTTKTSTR
T1 sequence (P03952 391-638 limits assumed): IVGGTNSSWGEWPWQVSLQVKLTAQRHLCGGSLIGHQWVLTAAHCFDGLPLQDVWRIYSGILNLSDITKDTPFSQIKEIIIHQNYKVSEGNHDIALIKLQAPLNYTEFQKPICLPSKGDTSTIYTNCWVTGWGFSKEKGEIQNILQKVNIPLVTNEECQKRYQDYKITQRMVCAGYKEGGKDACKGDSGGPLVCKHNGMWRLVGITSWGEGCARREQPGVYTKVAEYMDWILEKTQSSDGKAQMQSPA

## C[S+](C)c1ccc(CS(=O)(=O)Oc2ccc([N+](=O)[O-])cc2)cc1
[1]
  Kinact: 0 M⁻¹ s⁻¹
[2]
  Kinact: 0 M⁻¹ s⁻¹
[3]
  Kinact: 0 M⁻¹ s⁻¹
[4]
  Kinact: 0 M⁻¹ s⁻¹

## C[S+](C)c1cccc(CS(=O)(=O)Oc2ccc([N+](=O)[O-])cc2)c1
[1]
  Kinact: 0 M⁻¹ s⁻¹
[2]
  Kinact: 0 M⁻¹ s⁻¹
[3]
  Kinact: 0 M⁻¹ s⁻¹
[4]
  Kinact: 0 M⁻¹ s⁻¹

## O=[N+]([O-])c1ccc(OS(=O)(=O)Cc2ccc(-[n+]3ccccc3)cc2)cc1
[1]
  Kinact: 0 M⁻¹ s⁻¹
[2]
  Kinact: 0 M⁻¹ s⁻¹
[3]
  Kinact: 0 M⁻¹ s⁻¹
[4]
  Kinact: 0 M⁻¹ s⁻¹

## O=[N+]([O-])c1ccc(OS(=O)(=O)c2ccc(C[n+]3ccccc3)cc2)cc1
[2]
  Kinact: 0 M⁻¹ s⁻¹
[3]
  Kinact: 0 M⁻¹ s⁻¹
[4]
  Kinact: 0 M⁻¹ s⁻¹

## C[N+](C)(C)Cc1ccc(S(=O)(=O)Oc2ccc([N+](=O)[O-])cc2)cc1
[1]
  Kinact: 0 M⁻¹ s⁻¹
[2]
  Kinact: 0.833 M⁻¹ s⁻¹
[3]
  Kinact: 2.45 M⁻¹ s⁻¹

## C[S+](C)Cc1ccc(S(=O)(=O)Oc2ccc([N+](=O)[O-])cc2)cc1
[1]
  Kinact: 0 M⁻¹ s⁻¹
[2]
  Kinact: 0 M⁻¹ s⁻¹
[3]
  Kinact: 0 M⁻¹ s⁻¹
[4]
  Kinact: 0 M⁻¹ s⁻¹

## N=C(N)SCc1ccc(S(=O)(=O)Oc2ccc([N+](=O)[O-])cc2)cc1
[1]
  Kinact: 0.183 M⁻¹ s⁻¹
[2]
  Kinact: 2.08 M⁻¹ s⁻¹
[3]
  Kinact: 9.67 M⁻¹ s⁻¹
[5]
  T1/2: 22 min
[6]
  T1/2: > 120 min
[7]
  Kinact: 1.53 M⁻¹ s⁻¹

## N=C(N)SCc1ccc(CS(=O)(=O)Oc2cccc([N+](=O)[O-])c2)cc1
[1]
  Kinact: 0 M⁻¹ s⁻¹
[2]
  Kinact: 0 M⁻¹ s⁻¹
[3]
  Kinact: 0 M⁻¹ s⁻¹
[4]
  Kinact: 7.17 M⁻¹ s⁻¹

## O=[N+]([O-])c1ccc(OS(=O)(=O)Cc2cccc(-[n+]3ccccc3)c2)cc1
[1]
  Kinact: 0 M⁻¹ s⁻¹
[2]
  Kinact: 0 M⁻¹ s⁻¹
[3]
  Kinact: 0 M⁻¹ s⁻¹
[4]
  Kinact: 0 M⁻¹ s⁻¹
[8]
  Kinact: 0 M⁻¹ s⁻¹

## CNC(=N)SCc1ccc(S(=O)(=O)Oc2ccc([N+](=O)[O-])cc2)cc1
[1]
  Kinact: 0 M⁻¹ s⁻¹
[2]
  Kinact: 0 M⁻¹ s⁻¹
[3]
  Kinact: 0 M⁻¹ s⁻¹
[4]
  Kinact: 0 M⁻¹ s⁻¹

## N=C(N)SCc1ccc(CS(=O)(=O)Oc2ccc([N+](=O)[O-])cc2)cc1
[2]
  Kinact: 0.117 M⁻¹ s⁻¹
[3]
  Kinact: 0 M⁻¹ s⁻¹
[4]
  Kinact: 25 M⁻¹ s⁻¹
[8]
  Kinact: 10 M⁻¹ s⁻¹
[9]
  Ki: 320 µM
[10]
  Ki: 1150 µM
[11]
  Ki: 930 µM
[12]
  Ki: 390 µM
